# Sampled rows, rich in hits. Any-hit rate of the full collection: about 2.1%.
# ABCB1 block = ABCB1 efflux pump inhibitors, primary screen, cell-based, multiplex, flow cytometry, ABCG2 counter-screen; ATP-dependent translocase ABCB1 (Homo sapiens), P08183; CCRF-Adr cells, JC-1 efflux; inhibition, % at 6.6 µM; actives 0.067% (n = 190,000); AID 1326, 2008; in the data active = inhibition above about 40%;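 note: 0% = vehicle and 100% = reference inhibitor; higher value means more JC-1 retained so stronger ABCB1 efflux block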
# bCat nuc transl = modulators of beta-catenin nuclear translocation, primary screen, imaging, HeLa cells, immunofluorescence, high-content; nuclear translocation activity, % at 5 µM; actives 0.3% (n = 190,000); AID 1665, 2009;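 active = nuclear translocation activity above 50% at 5 µM, with a well cell count of 50 or more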;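 note: per-cell ratio of nuclear to cytoplasmic median beta-catenin stain intensity; plate controls were DMSO negative control for no effect and GSK-3 inhibitor IX positive control for full effect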
#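 Test system: human HeLa cell line; Doses: 5 µM primary, 0.02–20 µM confirmation; Incubation: 24 h compound exposure, 37°C; Detection: beta-catenin immunofluorescence imaging with DAPI; Read-out: beta-catenin nuclear/cytoplasmic ratio, % activation.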
# Arbovirus anti = antivirals against arbovirus infection, primary screen, cell-based, full library, 10K replicate subset; arbovirus infection cell-based antiviral screen; inhibition, % at 10 µM; actives 0.37% (n = 200,000); in the data active = inhibition above about 30%
# ABCG2 inh = ABCG2 efflux pump inhibitors, primary screen, multiplex with ABCB1, IgMXP3 cells, flow cytometry; Broad substrate specificity ATP-binding cassette transporter ABCG2 (Homo sapiens), Q9UNQ0; JC-1 efflux; inhibition, % at 6.6 µM; actives 0.1% (n = 190,000);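 active = inhibition above 80%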;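 note: 0% = DMSO and 100% = nicardipine control wells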
# Target sequence (Q9UNQ0 whole entry, looked up): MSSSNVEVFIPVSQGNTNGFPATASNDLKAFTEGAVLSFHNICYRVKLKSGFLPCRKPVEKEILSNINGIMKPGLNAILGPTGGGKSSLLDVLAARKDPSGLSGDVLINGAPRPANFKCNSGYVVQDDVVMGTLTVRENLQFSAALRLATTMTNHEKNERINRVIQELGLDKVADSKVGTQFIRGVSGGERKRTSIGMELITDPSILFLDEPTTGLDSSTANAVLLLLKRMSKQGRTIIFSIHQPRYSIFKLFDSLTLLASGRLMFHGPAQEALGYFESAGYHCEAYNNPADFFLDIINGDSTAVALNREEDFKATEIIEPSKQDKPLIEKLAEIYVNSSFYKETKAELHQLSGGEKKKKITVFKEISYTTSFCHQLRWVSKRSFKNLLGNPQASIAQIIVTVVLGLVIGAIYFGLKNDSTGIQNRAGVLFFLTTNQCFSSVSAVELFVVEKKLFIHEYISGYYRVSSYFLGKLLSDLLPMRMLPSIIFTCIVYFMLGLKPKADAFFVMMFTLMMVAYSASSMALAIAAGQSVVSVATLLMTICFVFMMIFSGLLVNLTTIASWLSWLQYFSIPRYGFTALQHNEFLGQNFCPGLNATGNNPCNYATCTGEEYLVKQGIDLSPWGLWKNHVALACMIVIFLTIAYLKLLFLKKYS
#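 Incubation: cells with compound and JC-1, 10 min at 25 °C, rotating, no wash / Test system: IgMXP3 (ABCG2) plus far-red-tagged CCRF-Adr (ABCB1) cells / Compound dosing: one concentration, 6.6 µM final / Also added: JC-1 fluorescent substrate / Evaluation: efflux inhibition in percent versus controls / Detection: flow cytometry, 530 nm JC-1 signal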
# MT stabilize HCS = microtubule stabilizers in HeLa cells, primary screen, imaging, high-content imaging; HeLa tubulin immunostaining HCS, 24 h; share of cells brighter than vehicle mean+2SD; % tubulin-high responders, % at 10 µM; actives 0.83% (n = 200,000);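 active = plate Z-score above 3 for both tubulin-high and condensed-nucleus cell shares, with cell loss under 80%, at 10 µM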;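 note: anti alpha tubulin signal scored within the nucleus-defined area of each cell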
# Autophagy HCS = autophagy modulators in MEF cells, primary screen, imaging, high-content, MEF GFP-LC3. MEF GFP-LC3 puncta imaging; test concentration mostly 10 µM. calls only at 10 µM (by protocol). actives 0.98% (n = 190,000). AID 463193, 2010;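 active = percentage of spot-positive cells more than 3 SD above its plate mean, without a fluorescence outlier flag or 80% toxicity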;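 note: spot-positive cell cutoff set from DMSO-treated cells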
# * marks the source's active call; other numbers are inactive results; i = inactive; x = not tested or not shown; + = active, no number.
SMILES,ABCB1 block,bCat nuc transl,Arbovirus anti,ABCG2 inh,MT stabilize HCS,Autophagy HCS
Cn1c2ccccc2c2cc(C(=O)NNS(=O)(=O)c3ccc(F)cc3)sc21,0,1,-15,3,2,i
CC(C)N1CCc2c(sc(NC(=O)c3ccc(S(=O)(=O)N4CCc5ccccc54)cc3)c2C(N)=O)C1,1,-3,-17,0,5,+
COc1ccc2nc(N3C(=O)/C(=C/c4ccccc4)NC3=S)sc2c1,-1,3,-11,-9,4,+
CCc1ccc(/C=N/NC(=O)c2cc(C3CC3)nc3ccc(Br)cc23)s1,0,-2,-25,0,20*,i
O=C(Nc1cccn(Cc2c(F)cccc2Cl)c1=O)NC1CCCCC1,0,-1,-17,0,17*,i
CN(C)CCCNc1ncnc2scc(-c3ccccc3)c12,0,-1,-17,0,4,i
Cc1ccc(-n2c(C)cc(/C=c3/sc4nc5ccccc5n4c3=O)c2C)cc1,-1,-4,15,-2,1,i
C/C(=N\NC1=NCCN1)c1ccc(N)c([N+](=O)[O-])c1,x,2,x,x,x,x
CN(C)C=Nc1nonc1-c1ncn[nH]1,0,-7,12,0,5,+
c1ccc(CN2CCOCCOCCOCCOCCOCCOCC2)cc1,2,-2,1,3,4,i
COc1ccc(CCN2C(=O)c3cccc4c(C(=O)N5CCCCC5)ccc(c34)C2=O)cc1OC,3,-2,-3,33,5,+
CC(=O)Nc1ccccc1N(C)S(=O)(=O)c1ccc(C)cc1,0,5,-22,1,47*,i
Cc1ccc(N2C(=O)c3cccc4c(N)ccc(c34)C2=O)c2cccnc12,x,67*,x,x,x,x
COc1ccc(/C=N/NC(=O)CCSc2nc3ccccc3s2)cc1OC,1,2,-13,1,2,i
CCOc1ccc(S(=O)(=O)N(CC)CC)cc1N,-1,0,2,0,5,i
CCn1nc(C(=O)N2CCc3ccccc3C2)c2ccccc2c1=O,1,0,-1,3,16*,i
N#Cc1sc2nc(-c3cccs3)cc(-c3ccc(F)cc3)c2c1N,0,-6,37*,1,4,i
Cc1cc(NC(=O)c2ccc3c(c2)C(=O)N(C2CCCCC2)C3=O)no1,1,-2,3,6,5,+
CCOc1ccc(S(=O)(=O)Oc2ccc3ccccc3c2)cc1,0,1,-5,0,17*,i
CCn1c(C)c(C(C)=O)c(N2CCN(C(c3ccccc3)c3ccccc3)CC2)nc1=S,3,6,-3,2,2,+
O=C(O)/C=C/c1cccc(NC(=O)c2ccccc2)c1,x,-1,x,x,x,x
Cc1cc(NC(=O)Cn2cnc3c(cnn3C(C)(C)C)c2=O)no1,-1,1,2,-8,3,i
NC(=O)c1c(NC(=O)c2cccs2)sc2c1CCCCCC2,0,4,1,0,4,i
O=C(NCc1ccc(N2CCCC2=O)cc1)c1ccc(F)cc1,0,-2,0,-5,9.4*,i
CC(=O)c1ccc(C(=O)N2CCc3c([nH]c4ccccc34)C2c2cccc(C)n2)s1 (stereo not given),x,-1,x,x,x,x
SMILES,ABCB1 block,bCat nuc transl,Arbovirus anti,ABCG2 inh,MT stabilize HCS,Autophagy HCS
CCOC(=O)c1sc(NC(=O)c2c(C)noc2C)c(C(=O)OCC)c1C,x,x,x,x,2,+
CCCCCCNC(=O)C(C#N)c1nc2ccccc2nc1N1CCCC1 (stereo not given),1,0,9,4,7,+
O=S(CC1CC1(Cl)Cl)CC1CC1(Cl)Cl (stereo not given),0,2,-10,0,2,+
c1ccc(CN2CCN(c3nc(N4CCOCC4)c4ccccc4n3)CC2)cc1,x,x,x,x,4,+
COc1cc(C(=O)Nc2ccc(N(C)C)cc2)cc(OC)c1OC,0,36,-11,1,26*,i
O=[N+]([O-])c1ccc2c(c1)C(N1CCOCC1)/C(=C/COc1ccc3ccccc3c1Br)O2 (stereo not given),1,-3,11,5,4,i
COc1ccc(/C=N/NC(=O)c2ccccc2Cl)cc1CSc1nc2ccccc2s1,1,332*,-16,4,17,i
COCCNc1nc(-c2ccccc2)nc2ccccc12,0,1,-2,3,2,i
Cc1ccc(C2CC(C(F)F)n3ncc(C(=O)Nc4cnn(Cc5ccccc5C)c4)c3N2)cc1 (stereo not given),6,5,-23,41,28*,i
O=C(CCS(=O)(=O)c1ccc(Br)cc1)N1CCN(c2ccccc2Cl)CC1,1,-3,14,34,3,i
COc1ccc(OC)c(C(C)NC(=O)c2ccco2)c1 (stereo not given),0,3,-11,1,26*,i
Cc1cc(C)c2cc3c(N)c(C(=O)Nc4c(C)[nH]c(=O)[nH]c4=O)sc3nc2c1,0,7,9,-1,2,+
O=C(NC1CCCCC1)C(c1cccnc1)N(C(=O)CCl)c1cccc(Cl)c1 (stereo not given),3,25,-26,12,14*,i
Cc1ccc(C(=O)CSC2=C(C#N)C(c3ccco3)C3=C(CC(C)(C)CC3=O)N2)cc1 (stereo not given),0,x,2,0,2,i
O=C(COc1ncnc2ccccc12)NCc1ccc2c(c1)OCO2,0,x,4,0,3,i
CCOc1ccc(/C=C2\C(=O)c3ccccc3OC2c2ccccc2)cc1 (stereo not given),0,x,-25,1,36*,i
O=C(c1ccc([N+](=O)[O-])cc1)N(Cc1ccc(Cl)cc1)N1C(=O)CCCC1=O,1,x,2,2,2,+
NC(N)=NS(=O)(=O)c1ccc(NC(=S)NC(=O)/C=C/c2cccs2)cc1,-1,2,-9,-7,6,i
COc1cc(C(=O)O)ccc1OCC(=O)N1CCOCC1,0,0,-1,1,4,i
CCOC(=O)c1sc(NC(=O)CCN2CCN(C)CC2)c(C(=O)OCC)c1C,3,0,-34,4,2,i

# Screening results deposited in PubChem BioAssay by several laboratories.
